ZTA counter = blocks Epstein-Barr virus ZTA, an EBNA-1 counter-screen | ZTA-DNA binding, fluorescence polarization | 0.15% of 320,000 active | AID 2234 | inhibition, % at 11 µM | P03206; in the data active = inhibition above about 33%
Target sequence (P03206 whole entry, looked up): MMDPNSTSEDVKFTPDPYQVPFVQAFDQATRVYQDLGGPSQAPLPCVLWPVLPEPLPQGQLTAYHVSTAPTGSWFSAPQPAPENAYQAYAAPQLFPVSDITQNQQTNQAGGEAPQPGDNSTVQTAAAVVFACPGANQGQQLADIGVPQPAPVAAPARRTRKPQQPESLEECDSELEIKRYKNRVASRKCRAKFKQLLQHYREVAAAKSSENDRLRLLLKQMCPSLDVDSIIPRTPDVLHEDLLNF
A1 inh = inhibitors of the anti-apoptotic protein A1, read as caspase activation; AID 2462; MEF A1-2A-BIM cells, Caspase-Glo 3/7 luminescence, 3 h; percent of clofoctol response, vehicle zero; 0.066% of 330,000 active; caspase activation, % (concentration not given with the values);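 active = over half of replicate activation scores above 10%, or exactly half above 10 with the replicate mean above 10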
HNF4A DNA FP = change in binding of human HNF4 alpha to DNA. activity change, % at 10 µM. 0.3% of 360,000 active. HNF4a-FITC DNA binding, fluorescence polarization, 1 h; in the data active = activity change above about 30%, passing the limit was not always enough
CSN inh = blocks human CSN-mediated cullin deneddylation | Q92905 | AID 651999 | Purified CSN, SCF-Nedd8-OG deneddylation, fluorescence polarization | inhibition, % at 12.5 µM | 0.38% of 360,000 active;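 active = pattern-corrected inhibition above about 35%, with an unprinted fluorescence ratio check between 0.5 and 1.5, limit read from the data, passing the limit was not always enough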;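 also: 0% = enzyme with substrate and 100% = substrate without enzyme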
Target sequence (Q92905 whole entry, looked up, one chain of several): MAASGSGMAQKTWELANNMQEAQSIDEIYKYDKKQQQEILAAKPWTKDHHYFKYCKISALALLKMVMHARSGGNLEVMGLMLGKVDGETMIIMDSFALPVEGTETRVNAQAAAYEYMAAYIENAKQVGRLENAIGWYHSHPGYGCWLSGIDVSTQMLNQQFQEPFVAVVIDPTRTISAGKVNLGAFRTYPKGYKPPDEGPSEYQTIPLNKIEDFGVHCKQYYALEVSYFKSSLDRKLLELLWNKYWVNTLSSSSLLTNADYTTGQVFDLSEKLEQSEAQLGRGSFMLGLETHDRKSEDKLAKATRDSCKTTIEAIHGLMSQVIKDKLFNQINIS
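Assay system: purified human Csn5 enzyme expressed in HEK293T cells; measure: % inhibition; also added: SCFSkp2-Nedd8OG substrate at 10 nM final; technique: fluorescence polarization; times: reaction 90 min, room temperature; medium: Tris buffer pH 7.5, NaCl, DTT, Tween-20, trehalose, ovalbumin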
LANA-H2B inh = blocks KSHV LANA binding to histone H2A/H2B; Q9QR71; cell-free LANA-H2A/H2B peptide, fluorescence polarization; inhibition, % (concentration not given with the values); 0.6% of 320,000 active; AID 2629; in the data active = inhibition mostly above about 10%, no sharp cut-off; inactive = mostly below about 6.7%
EBNA-1 inhibitor = blocks EBNA-1 binding to DNA; EBNA-1 DNA binding, fluorescence polarization; 0.34% of 300,000 active; inhibition, % at 14.8 µM; in the data active = inhibition above about 28%
Active calls of the source: *; x = no result given; + = active, no number. Hits are enriched below; roughly 1.5% of the tested compounds scored in any of these assays.

SMILES | ZTA counter | A1 inh | HNF4A DNA FP | CSN inh | LANA-H2B inh | EBNA-1 inhibitor
Cc1cc(C)c2nc3nc(C)c(C)cc3c(N)c2c1 | x | x | 2 | 9 | x | x
CC(OC(=O)CCNS(=O)(=O)c1ccccc1)C(=O)Nc1ccc(S(=O)(=O)N2CCCCC2)cc1 (stereo not drawn) | x | x | -1 | -6 | x | x
COc1ccc(CCCNC(=O)C2Cc3c(-c4cccc(C(C)=O)c4)ccnc3O2)cc1 (stereo not drawn) | x | x | -3 | 2 | x | x
CC(C)CCc1noc(CN2CCC(CCN3CCCC3=O)CC2)n1 | 0 | 0 | 0 | -2 | 11* | 9
CN1CCc2c(sc3c2C(=O)NC(c2cn(Cc4ccccc4)c4ccccc24)N3)C1 (stereo not drawn) | 0 | 0 | 52* | 26 | -43 | 8
CC(C)Cc1ccc(C(=O)NCCOc2ccccc2)o1 | 19 | -1 | 2 | 4 | -3 | 6
O=c1ccc(/C=C/c2ccccc2)nn1Cc1ccccc1Cl | 20 | 0 | 0 | 4 | -4 | -1
Cc1ccc(C(=O)CSc2nc3cccnc3n2C)cc1 | -8 | 0 | 0 | 0 | -6 | 10
CC(C)(C)OC(=O)NCc1ccc(NC(=O)c2nc[nH]c2C(=O)NCCCCCCNC(=O)c2[nH]cnc2C(=O)Nc2ccc(CNC(=O)OC(C)(C)C)cc2)cc1 | x | 0 | 46* | 17 | 6 | x
O=C(CN1C(=O)CSc2ccc(S(=O)(=O)N3CCCCC3)cc21)NCc1ccccc1 | 4 | 1 | -3 | 0 | 56* | -11
Cc1nc(N2CCC(C)CC2)c2c(C)c(C(=O)Nc3cccc(C(F)(F)F)c3)sc2n1 | 8 | 1 | 3 | 3 | 1 | 3
O=C1C2N=NN(CC(=O)N3N=C(c4ccccc4)CC3c3ccc([N+](=O)[O-])cc3)C2C(=O)N1c1ccccc1 (stereo not drawn) | 9 | 0 | x | x | -4 | 7
CC(=O)Nc1cc(=O)c2cccnc2[nH]1 | x | x | -29 | 6 | x | x
O=C(Nc1nc(OCC(F)(F)F)cnc1/C=C\c1ccccc1)c1ccccc1 | x | x | 1 | 1 | x | x
Cc1ccc2oc(=O)c(/C=C(\O)C(C)(C)C)nc2c1 | -10 | 1 | 0 | 2 | 3 | -17
O=C(Cc1cccc2ccccc12)NCCc1ccccc1 | -1 | 0 | -1 | -5 | 0 | 8
CCCc1nnc(NS(=O)(=O)c2ccc(OC)cc2)s1 | -5 | 0 | -1 | -5 | 15* | 5
Nc1c(-c2ccccn2)cnn1-c1nc(-c2ccc(F)cc2)cs1 | 6 | 0 | -2 | -7 | 2 | 2
N#Cc1cc2cc3c(cc2nc1Cl)OCCO3 | x | x | 18 | 61* | x | x
Cc1c(NC(=O)C(C)OC(=O)/C=C/c2ccccc2)c(=O)n(-c2ccccc2)n1C (stereo not drawn) | 9 | -1 | 2 | 3 | 4 | 13
CCC(Oc1ccccc1)C(=O)Nc1ccc(S(=O)(=O)Nc2cc(C)on2)cc1 (stereo not drawn) | -1 | -1 | 0 | 7 | 2 | 2
COc1ccc2c(COC(=O)c3n[nH]c4ccccc34)cc(=O)oc2c1 | -2 | -1 | 1 | 38* | 3 | 5
COc1ccc(/C=C\C(=O)c2c(O)ccc3c(C)cc(=O)oc23)cc1OC | 4 | 1 | -4 | 5 | 16* | -7
Cc1ccc2nnnc(-c3ccccc3)c2c1 | 35* | 0 | 4 | -1 | -2 | 38*
C/C=C(\C)CN1CCC(n2nccc2NC(=O)c2ccc3c(c2)OCO3)CC1 | 2 | 0 | 5 | -2 | 75* | -2
SMILES | ZTA counter | A1 inh | HNF4A DNA FP | CSN inh | LANA-H2B inh | EBNA-1 inhibitor
COc1ccc(N2C(=O)c3ccc(C(=O)Nc4ccccc4O)cc3C2=O)cc1 | -25 | 1 | 4 | 1 | 15* | -6
COc1ccc(CN2CCCC(C(=O)Nc3cccc(-n4cnnn4)c3)C2)c(C)c1C (stereo not drawn) | 1 | 0 | 2 | 1 | 0 | -13
CCN1CCN(C(=O)C(C)Sc2nc3nc(C)cc(C)n3n2)CC1 (stereo not drawn) | x | 0 | 5 | -3 | -9 | x
CCOC(=O)C1CCCN(c2nc3ccccc3nc2C(C#N)C(=O)OCCOC)C1 (stereo not drawn) | -14 | 0 | 3 | 0 | 20* | 1
CCNC(=O)c1sc2cc(C)ccc2c1Cl | -38 | -2 | 1 | 1 | 36* | -13
c1ccc(Nc2ccccn2)nc1 | 16 | 0 | 4 | 1 | 8.3* | 9
COCCn1c(SCC(=O)c2c(N)n(C3CC3)c(=O)[nH]c2=O)nnc1-c1ccc(Cl)cc1 | -15 | 1 | 1 | -3 | + | x
CCOC(=O)c1sc(N=NC2=C(O)CC(C)(C)CC2=O)c(C(=O)OCC)c1C | 16 | 1 | 15 | -9 | 0 | -2
CCc1ccc(C2=NN(S(C)(=O)=O)C(c3cccs3)C2)cc1 (stereo not drawn) | -19 | 1 | 92* | 1 | -6 | 5
CN1/C(=C/c2cccc[n+]2CCO)Sc2ccccc21 | -15 | 0 | 5 | -2 | 13 | -8
Nc1ccc(O)c2c1C(=O)c1ccccc1C2=O | 37* | 0 | -70 | -6 | -1 | 13
O=C(NCCCO)c1ccc2nc(-c3ccco3)c(-c3ccco3)nc2c1 | x | x | -24 | 25 | x | x
CC(=O)c1cccc(NC(=O)NC(C)c2ccc3c(c2)OCO3)c1 (stereo not drawn) | -21 | -1 | -5 | 0 | 5 | 2
COc1ccc(N/C=C2\CCc3ccccc3C2=O)cc1 | -1 | 0 | 22 | 18 | 1 | -10
CCc1ccc2c(c1)C1(SC(NC(C)=O)=NN1C(C)=O)C(=O)N2CC (stereo not drawn) | 7 | 1 | 0 | 56* | -3 | -6
CCCN1CCc2c(sc(NC(=O)c3ccc(S(=O)(=O)N(C)c4ccccc4)cc3)c2C(N)=O)C1 | -3 | 1 | 34* | 9 | 1 | 14
NNC(=O)COc1ccc(F)cc1 | 11 | -1 | 32* | -2 | -1 | -8
OCCNC(=S)NCc1ccccc1 | -8 | 0 | 2 | 0 | 8 | 5
COc1cccc(CCNC(=O)CC2C(=O)NCCN2CC(C)(C)C)c1 (stereo not drawn) | -3 | 1 | -1 | -3 | 17* | -14
CN1\C(=C/C=C/C=C/C=[N+](C)C)C(C)(C)c2ccccc21 | x | x | 102* | 120 | x | x
Cc1ccc(N2CC(NC(=O)C3CC3)CC2=O)cc1 (stereo not drawn) | -3 | 1 | -1 | 2 | 3 | 14
COc1ccc(N/C=C/C(=O)c2cc(OC)c(OC)c(OC)c2)cc1 | -9 | 0 | 1 | 2 | 12* | 1
